Results as given in publication PMC9401513 (Clinical Cancer Research, 2021).

What was measured:
[1] = target: CYP3A4 (Homo sapiens, UniProt P08684); experiment: Drug-drug interaction substudy with multiple-dose fluconazole; format: in vivo; conditions: PF-06647020 co-administered with multiple-dose fluconazole, 11 patients
Outline: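 Single-dose test ADC was given alone in cycle 1 (reference) and co-administered with multiple-dose fluconazole in cycle 2 (test). Unconjugated payload exposure was measured as dose-normalized AUCinf and Cmax from noncompartmental analysis. Results were expressed as ratios of adjusted geometric means with 90% confidence intervals.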

[2] = system: patients with advanced solid tumors; experiment: Adverse events graded by NCI-CTCAE v4.03 in phase I patients; format: in vivo, human
Outline: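 Test compound was given by IV infusion over about 60 min every 3 weeks in sequential dose-escalation cohorts to adults with advanced solid tumors (ECOG 0–1). Adverse events were graded by NCI-CTCAE v4.03 over all cycles and tabulated as treatment-related by dose level. G-CSF was permitted after cycle 1. Antiemetics and corticosteroids were given at the physician's discretion.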

[3] = Immunogenicity: anti-drug antibodies and neutralizing antibodies; format: in vivo, human
Outline: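 Anti-drug antibodies were measured by a validated electrochemiluminescent assay. Samples were taken on days 1 and 15 of cycle 1, day 1 of each later cycle, and at end of treatment. ADA-positive samples were tested for neutralizing antibodies by a validated competitive ligand-binding electrochemiluminescent method.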

[4] = system: advanced TNBC; experiment: Objective tumor response by RECIST v1.1, TNBC; format: in vivo, human; conditions: every 3 weeks
Outline: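 Investigators assessed tumor response by RECIST v1.1 every 6 weeks (every-3-weeks cohorts) or every 8 weeks (every-2-weeks cohorts). CR and PR in expansion cohorts were confirmed by repeat assessment at least 4 weeks later, and ORR was calculated. NSCLC patients were preselected for moderate-to-high tumor PTK7 by IHC. Later TNBC patients were preselected for moderately high-to-high PTK7. Ovarian cancer patients were platinum-resistant and not preselected.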

[5] = 0.2 mg/kg every 3 weeks, all cycles, 2 evaluable pts
[6] = 0.5 mg/kg every 3 weeks, all cycles, 2 evaluable pts
[7] = 1.25 mg/kg every 3 weeks, all cycles, 2 evaluable pts
[8] = 2.1 mg/kg every 3 weeks, all cycles, 4 evaluable pts
[9] = 2.8 mg/kg every 3 weeks, all cycles, 96 evaluable pts
[10] = 3.7 mg/kg every 3 weeks, all cycles, 6 evaluable pts
[11] = every 3 weeks, all cycles, N = 112

Sequence of CYP3A4 (P08684 whole entry): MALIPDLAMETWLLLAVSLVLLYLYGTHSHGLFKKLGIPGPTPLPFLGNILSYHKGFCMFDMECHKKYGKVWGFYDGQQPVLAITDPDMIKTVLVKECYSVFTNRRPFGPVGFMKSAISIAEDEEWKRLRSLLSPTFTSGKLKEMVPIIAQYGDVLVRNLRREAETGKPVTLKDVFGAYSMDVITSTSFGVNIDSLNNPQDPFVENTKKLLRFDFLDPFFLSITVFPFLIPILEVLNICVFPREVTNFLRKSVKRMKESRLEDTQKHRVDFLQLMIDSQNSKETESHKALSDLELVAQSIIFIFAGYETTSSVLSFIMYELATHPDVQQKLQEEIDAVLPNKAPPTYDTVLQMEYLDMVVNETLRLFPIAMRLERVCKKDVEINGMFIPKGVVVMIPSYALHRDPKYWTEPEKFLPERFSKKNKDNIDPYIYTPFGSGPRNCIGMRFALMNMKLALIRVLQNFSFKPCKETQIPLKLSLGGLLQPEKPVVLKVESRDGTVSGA

B1: cofetuzumab pelidotin (conjugate, chains of the INN, looked up)
VH: QVQLVQSGPEVKKPGASVKVSCKASGYTFTDYAVHWVRQAPGKRLEWIGVISTYNDYTYNNQDFKGRVTMTRDTSASTAYMELSRLRSEDTAVYYCARGNSYFYALDYWGQGTSVTVSS
VL: EIVLTQSPATLSLSPGERATLSCRASESVDSYGKSFMHWYQQKPGQAPRLLIYRASNLESGIPARFSGSGSGTDFTLTISSLEPEDFAVYYCQQSNEDPWTFGGGTKLEIK
modifications: auristatin-0101 payload, vc linker
**Q.** Which results are given for B1?
**A.** impact of fluconazole co-administration on overall exposure [1]: did not have a notable impact; Number of AEs (TRAEs) [2, 5]: 1 n (%); Pts discontinued due to AEs (TRAEs) [2, 5]: 0 n (%); Pts with AEs (TRAEs) [2, 5]: 1 (50.0) n (%); Pts with G3/G4 AEs (TRAEs) [2, 5]: 1 (50.0) n (%); Pts with SAEs (TRAEs) [2, 5]: 0 n (%); Pts with dose reduction and temporary discontinuation due to AEs (TRAEs) [2, 5]: 0 n (%); Pts with dose reduction due to AEs (TRAEs) [2, 5]: 0 n (%); Pts with temporary discontinuation due to AEs (TRAEs) [2, 5]: 0 n (%); Number of AEs (TRAEs) [2, 6]: 1 n (%); Pts discontinued due to AEs (TRAEs) [2, 6]: 0 n (%); Pts with AEs (TRAEs) [2, 6]: 1 (50.0) n (%); Pts with G3/G4 AEs (TRAEs) [2, 6]: 0 n (%); Pts with SAEs (TRAEs) [2, 6]: 0 n (%); Pts with dose reduction and temporary discontinuation due to AEs (TRAEs) [2, 6]: 0 n (%); Pts with dose reduction due to AEs (TRAEs) [2, 6]: 0 n (%); Pts with temporary discontinuation due to AEs (TRAEs) [2, 6]: 0 n (%); Number of AEs (TRAEs) [2, 7]: 6 n (%); Pts discontinued due to AEs (TRAEs) [2, 7]: 0 n (%); Pts with AEs (TRAEs) [2, 7]: 1 (50.0) n (%); Pts with G3/G4 AEs (TRAEs) [2, 7]: 0 n (%); Pts with SAEs (TRAEs) [2, 7]: 0 n (%); Pts with dose reduction and temporary discontinuation due to AEs (TRAEs) [2, 7]: 0 n (%); Pts with dose reduction due to AEs (TRAEs) [2, 7]: 0 n (%); Pts with temporary discontinuation due to AEs (TRAEs) [2, 7]: 0 n (%); Number of AEs (TRAEs) [2, 8]: 28 n (%); Pts discontinued due to AEs (TRAEs) [2, 8]: 1 (25.0) n (%); Pts with AEs (TRAEs) [2, 8]: 4 (100.0) n (%); Pts with G3/G4 AEs (TRAEs) [2, 8]: 0 n (%); Pts with SAEs (TRAEs) [2, 8]: 1 (25.0) n (%); Pts with dose reduction and temporary discontinuation due to AEs (TRAEs) [2, 8]: 0 n (%); Pts with dose reduction due to AEs (TRAEs) [2, 8]: 0 n (%); Pts with temporary discontinuation due to AEs (TRAEs) [2, 8]: 0 n (%); Number of AEs (TRAEs) [2, 9]: 475 n (%); Pts discontinued due to AEs (TRAEs) [2, 9]: 2 (2.1) n (%); Pts with AEs (TRAEs) [2, 9]: 84 (87.5) n (%); Pts with G3/G4 AEs (TRAEs) [2, 9]: 40 (41.7) n (%); Pts with SAEs (TRAEs) [2, 9]: 9 (9.4) n (%); Pts with dose reduction and temporary discontinuation due to AEs (TRAEs) [2, 9]: 3 (3.1) n (%); Pts with dose reduction due to AEs (TRAEs) [2, 9]: 7 (7.3) n (%); Pts with temporary discontinuation due to AEs (TRAEs) [2, 9]: 16 (16.7) n (%); Number of AEs (TRAEs) [2, 10]: 27 n (%); Pts discontinued due to AEs (TRAEs) [2, 10]: 0 n (%); Pts with AEs (TRAEs) [2, 10]: 5 (83.3) n (%); Pts with G3/G4 AEs (TRAEs) [2, 10]: 3 (50.0) n (%); Pts with SAEs (TRAEs) [2, 10]: 0 n (%); Pts with dose reduction and temporary discontinuation due to AEs (TRAEs) [2, 10]: 1 (16.7) n (%); Pts with dose reduction due to AEs (TRAEs) [2, 10]: 0 n (%); Pts with temporary discontinuation due to AEs (TRAEs) [2, 10]: 0 n (%); patients reporting headache after infusion on cycle 1, day 1 or 2 ([2]; all patients, every 3 weeks and every 2 weeks cohorts): 29 patients; grade 1–2 peripheral sensory neuropathy ([2]; every 2 weeks, N = 25): 20%; grade 3 peripheral sensory neuropathy ([2]; every 2 weeks, N = 25): 8%; patients discontinued because of a TRAE ([2]; every 2 weeks, N = 25): 4%; patients with dose reduction ([2]; every 2 weeks, N = 25): 16%; patients with grade ≥ 3 all-cause AEs ([2]; every 2 weeks, N = 25): 72%; temporary discontinuations due to TRAEs ([2]; every 2 weeks, N = 25): 44%; treatment-related grade 3–4 neutropenia ([2]; every 2 weeks, N = 25): 24%; patients died on study ([2]; every 2 weeks, N = 25, disease progression): 16%; deaths because of a treatment-related AE ([2]; every 3 weeks and every 2 weeks): None of the patients died because of a treatment-related AE; treatment-emergent, all-cause AEs ([2]; every 3 weeks or every 2 weeks): all patients; treatment-related grade 5 AEs ([2]; every 3 weeks regimen): ^aNo treatment-related grade 5 AEs were observed with the every 3 weeks regimen.; febrile neutropenia ([2]; every 3 weeks, N = 112): 2.7%; grade ≥ 3 treatment-related neutropenia ([2]; every 3 weeks, N = 112): 25%; patients discontinued because of a TRAE ([2]; every 3 weeks, N = 112): 2.7%; patients with dose reduction ([2]; every 3 weeks, N = 112): 6.3%; patients with grade ≥ 3 all-cause AEs ([2]; every 3 weeks, N = 112): 79.4%; temporary discontinuations due to TRAEs ([2]; every 3 weeks, N = 112): 14.3%; treatment-related peripheral sensory neuropathy (all grade 1 or 2) ([2]; every 3 weeks, N = 112): 12.5%; patients died on study ([2]; every 3 weeks, N = 112, mostly disease progression): 15.2%; TRAE Alopecia, Grade 1 [2, 11]: 13 (11.6) n (%); TRAE Alopecia, Grade 2 [2, 11]: 33 (29.5) n (%); TRAE Alopecia, Grade 3 [2, 11]: 0 n (%); TRAE Alopecia, Grade 4 [2, 11]: 0 n (%); TRAE Alopecia, Total [2, 11]: 46 (41.1) n (%); TRAE Arthralgia, Grade 1 [2, 11]: 16 (14.3) n (%); TRAE Arthralgia, Grade 2 [2, 11]: 2 (1.8) n (%); TRAE Arthralgia, Grade 3 [2, 11]: 1 (0.9) n (%); TRAE Arthralgia, Grade 4 [2, 11]: 0 n (%); TRAE Arthralgia, Total [2, 11]: 19 (17.0) n (%); TRAE Decreased appetite, Grade 1 [2, 11]: 11 (9.8) n (%); TRAE Decreased appetite, Grade 2 [2, 11]: 7 (6.3) n (%); TRAE Decreased appetite, Grade 3 [2, 11]: 0 n (%); TRAE Decreased appetite, Grade 4 [2, 11]: 0 n (%); TRAE Decreased appetite, Total [2, 11]: 18 (16.1) n (%); TRAE Diarrhea, Grade 1 [2, 11]: 8 (7.1) n (%); TRAE Diarrhea, Grade 2 [2, 11]: 8 (7.1) n (%); TRAE Diarrhea, Grade 3 [2, 11]: 1 (0.9) n (%); TRAE Diarrhea, Grade 4 [2, 11]: 0 n (%); TRAE Diarrhea, Total [2, 11]: 17 (15.2) n (%); TRAE Fatigue, Grade 1 [2, 11]: 19 (17.0) n (%); TRAE Fatigue, Grade 2 [2, 11]: 19 (17.0) n (%); TRAE Fatigue, Grade 3 [2, 11]: 3 (2.7) n (%); TRAE Fatigue, Grade 4 [2, 11]: 0 n (%); TRAE Fatigue, Total [2, 11]: 41 (36.6) n (%); TRAE Headache, Grade 1 [2, 11]: 13 (11.6) n (%); TRAE Headache, Grade 2 [2, 11]: 19 (17.0) n (%); TRAE Headache, Grade 3 [2, 11]: 5 (4.5) n (%); TRAE Headache, Grade 4 [2, 11]: 0 n (%); TRAE Headache, Total [2, 11]: 37 (33.0) n (%); TRAE Myalgia, Grade 1 [2, 11]: 11 (9.8) n (%); TRAE Myalgia, Grade 2 [2, 11]: 3 (2.7) n (%); TRAE Myalgia, Grade 3 [2, 11]: 1 (0.9) n (%); TRAE Myalgia, Grade 4 [2, 11]: 0 n (%); TRAE Myalgia, Total [2, 11]: 15 (13.4) n (%); TRAE Nausea, Grade 1 [2, 11]: 28 (25.0) n (%); TRAE Nausea, Grade 2 [2, 11]: 21 (18.8) n (%); TRAE Nausea, Grade 3 [2, 11]: 1 (0.9) n (%); TRAE Nausea, Grade 4 [2, 11]: 0 n (%); TRAE Nausea, Total [2, 11]: 50 (44.6) n (%); TRAE Neutropenia, Grade 1 [2, 11]: 0 n (%); TRAE Neutropenia, Grade 2 [2, 11]: 4 (3.6) n (%); TRAE Neutropenia, Grade 3 [2, 11]: 17 (15.2) n (%); TRAE Neutropenia, Grade 4 [2, 11]: 11 (9.8) n (%); TRAE Neutropenia, Total [2, 11]: 32 (28.6) n (%); TRAE Peripheral sensory neuropathy, Grade 1 [2, 11]: 7 (6.3) n (%); TRAE Peripheral sensory neuropathy, Grade 2 [2, 11]: 7 (6.3) n (%); TRAE Peripheral sensory neuropathy, Grade 3 [2, 11]: 0 n (%); TRAE Peripheral sensory neuropathy, Grade 4 [2, 11]: 0 n (%); TRAE Peripheral sensory neuropathy, Total [2, 11]: 14 (12.5) n (%); TRAE Vomiting, Grade 1 [2, 11]: 10 (8.9) n (%); TRAE Vomiting, Grade 2 [2, 11]: 14 (12.5) n (%); TRAE Vomiting, Grade 3 [2, 11]: 4 (3.6) n (%); TRAE Vomiting, Grade 4 [2, 11]: 0 n (%); TRAE Vomiting, Total [2, 11]: 28 (25.0) n (%); patients with ADA at baseline (not boosted by treatment) ([3]; every 2 weeks cohorts): 4%; patients with treatment-induced ADA and NAb ([3]; every 2 weeks, 25 evaluable patients): 4%; infusion-related reaction in ADA-positive patient ([3]; every 2 weeks, one patient, day 1 cycle 4, resolved same day): grade 2 IRR; patients positive for treatment-induced ADA ([3]; every 3 weeks, 108 evaluable patients): 10.2%; CR ([4]; N = 29): 0 N; PR ([4]; N = 29): 6 N; ORR ([4]; N = 29, (95% CI)): 21 (8–40) %; mDOR ([4]; N = 29, (95% CI)): 4.3 (1.3–10.2) mo; mPFS ([4]; N = 29, (95% CI)): 1.5 (1.4–4.3) mo
